Measurements published in ChEMBL document CHEMBL1140035, “4"-Benzoylureido-TSAO derivatives as potent and selective non-nucleoside HCMV inhibitors. Structure-activity relationship and mechanism of antiviral action” (J Med Chem, 2008).
Values after ≈ are worked out from the molar mass of the structure shown. Active and inactive are the calls of the source. No cut-off for these calls is given here.

Assays:
[1] = Cytotoxicity against HEL cells assessed as alteration in cell morphology after 3 days; type: cell-based; conditions: human
Outline: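 Minimum cytotoxic concentration: the lowest compound concentration causing a microscopically detectable alteration of HEL cell morphology.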

Human betaherpesvirus 5 [2] = test: Antiviral activity against (S)-3-hydroxy-2-phosphonomethoxypropyl cytosine-resistant HCMV with DNA polymerase mutant in HEL cells assessed as reduction of virus-induced cytopathogenicity; type: functional, organism-based; conditions: Human betaherpesvirus 5, HEL
Outline: (§1)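 Resistant mutants raised in vitro by serial passage of HCMV AD-169 under rising drug concentrations. Confluent HEL fibroblasts infected at 100 PFU/well for 2 h, then the inoculum was removed. Cells were kept with serial compound concentrations in duplicate for 7 days at 37 °C. After ethanol fixation, cytopathicity was scored microscopically. EC50 is the concentration halving virus-induced cytopathicity.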

Human alphaherpesvirus 2 = test: Antiviral activity against HSV2; type: functional, organism-based
Human alphaherpesvirus 1 = test: Antiviral activity against HSV1; type: functional, organism-based
Human betaherpesvirus 5 [3] = test: Antiviral activity against HCMV 521 with […] and DNA polymerase mutation in HEL cells assessed as reduction of virus-induced cytopathogenicity; type: functional, organism-based; conditions: Human betaherpesvirus 5, HEL
Outline: (§2)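 Drug-resistant HCMV clinical isolates from immunocompromised patients, carrying UL97 and/or DNA polymerase mutations. Confluent HEL fibroblasts infected at 100 PFU/well for 2 h, then residual virus was removed. Medium with serial compound concentrations added in duplicate for 7 days at 37 °C. After ethanol fixation, cytopathicity was scored microscopically. EC50 is the concentration reducing cytopathicity by 50%.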

Human betaherpesvirus 5 [4] = test: Antiviral activity against HCMV Davis in HEL cells assessed as reduction of virus-induced cytopathogenicity after 7 days; type: functional, organism-based; conditions: Human betaherpesvirus 5, Davis, 168 h
Outline: (§3)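 Confluent HEL fibroblasts were infected with strain AD-169 or Davis at 100 PFU/well. After 2 h, residual virus was removed and medium with serial compound concentrations was added, in duplicate. Plates were held 7 days at 37 °C, fixed with ethanol, and scored microscopically for virus-induced cytopathicity. EC50 is the concentration reducing cytopathicity by 50%.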

Human betaherpesvirus 5 [5] = test: Antiviral activity against HCMV in HEL cells assessed as reduction of virus-induced cytopathogenicity administered at 56 hrs post infection; type: functional, organism-based
Outline: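 Time-of-addition: confluent HEL cultures were infected with about 100 PFU/well of HCMV Davis. Compound dilutions were added at 0 h or at later time points post infection, with one plate set per time point. Seven days after infection, plates were ethanol-fixed and Giemsa-stained. Antiviral effect was scored microscopically and EC50 calculated.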

Vaccinia virus = test: Antiviral activity against vaccinia virus; type: functional, organism-based; conditions: Orthopoxvirus vaccinia
Human betaherpesvirus 5 [6] = test: Inhibition of immediate early antigen expression in HCMV Davis in HEL cells at 48 hrs post infection by flow cytometry; type: functional, organism-based
Outline: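 HEL cells were infected with HCMV Davis, with compound dilutions added at infection and incubation at 37 °C. Cells were acetone-fixed at 4 °C, resuspended in PBS with 5% gelatin, and stained at 37 °C with a mAb against IE proteins 1 and 2. A fluorescein-labelled rabbit anti-mouse IgG was applied for 30 min, cells were fixed in 0.5% formaldehyde and analysed by flow cytometry. Background fluorescence of uninfected cells was subtracted.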

Human betaherpesvirus 5 [7] = test: Antiviral activity against HCMV 6 with […] mutation in HEL cells assessed as reduction of virus-induced cytopathogenicity; type: functional, organism-based; conditions: Human betaherpesvirus 5, HEL; outline: as §2
Murid betaherpesvirus 1 = test: Antiviral activity against MCMV in mouse C127I cells assessed as reduction of virus-induced cytopathogenicity after 7 days; type: functional, organism-based; conditions: Murid betaherpesvirus 1, C127I, 168 h
Outline: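 MCMV Smith strain on confluent C127I cells, run as the HCMV assay: 100 PFU/well for 2 h, inoculum removed, then serial compound concentrations in duplicate for 7 days at 37 °C. Cytopathicity was scored microscopically after ethanol fixation. EC50 is the concentration reducing virus-induced cytopathicity by 50%.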

Human betaherpesvirus 5 [8] = test: Antiviral activity against HCMV 530 with […] and DNA polymerase mutation in HEL cells assessed as reduction of virus-induced cytopathogenicity; type: functional, organism-based; conditions: Human betaherpesvirus 5, HEL; outline: as §2
Human alphaherpesvirus 3 [9] = test: Antiviral activity against thymidine-kinase deficient VZV in HEL cells after 5 days by plaque reduction assay; type: functional, organism-based; conditions: Human alphaherpesvirus 3, HEL, 120 h
Outline: (§4)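 Plaque reduction on confluent HEL monolayers infected with 20 PFU/well of cell-associated VZV. After 2 h, inoculum was replaced by compound dilutions in duplicate, with infected-untreated controls. After 5 days, cells were fixed and Giemsa-stained and plaques counted. EC50 is the concentration reducing plaque formation by 50% versus untreated control.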

[10] = Cytotoxicity against HEL cells assessed as reduction in cell growth after 3 days; type: cell-based; conditions: human
Outline: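 HEL cells were seeded at 5 × 10³ cells/well and allowed to proliferate for 24 h. Compound-containing medium was then added at several concentrations for 3 days at 37 °C. Cells were counted with a Coulter counter. CC50, the concentration reducing cell growth by 50% versus untreated controls, was read from plots of cell number (% of control) against concentration.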

Human betaherpesvirus 5 [11] = test: Antiviral activity against HCMV AD169 in HEL cells assessed as reduction of virus-induced cytopathogenicity after 7 days; type: functional, organism-based; conditions: Human betaherpesvirus 5, AD169, HEL, 168 h; outline: as §3
Human betaherpesvirus 5 [12] = test: Antiviral activity against ganciclovir-resistant HCMV with DNA polymerase mutant in HEL cells assessed as reduction of virus-induced cytopathogenicity; type: functional, organism-based; conditions: Human betaherpesvirus 5, HEL; outline: as §1
Human betaherpesvirus 5 [13] = test: Antiviral activity against (S)-3-hydroxy-2-phosphonomethoxypropyl adenine-resistant HCMV with DNA polymerase mutant in HEL cells assessed as reduction of virus-induced cytopathogenicity; type: functional, organism-based; conditions: Human betaherpesvirus 5, HEL; outline: as §1
Human betaherpesvirus 5 [14] = test: Antiviral activity against acyclovir-resistant HCMV with DNA polymerase mutant in HEL cells assessed as reduction of virus-induced cytopathogenicity; type: functional, organism-based; conditions: Human betaherpesvirus 5, HEL; outline: as §1
Human betaherpesvirus 5 [15] = test: Antiviral activity against foscarnet-resistant HCMV with DNA polymerase mutant in HEL cells assessed as reduction of virus-induced cytopathogenicity; type: functional, organism-based; conditions: Human betaherpesvirus 5, HEL; outline: as §1
Human alphaherpesvirus 3 [16] = test: Antiviral activity against wild-type VZV in HEL cells after 5 days by plaque reduction assay; type: functional, organism-based; conditions: Human alphaherpesvirus 3, HEL, 120 h; outline: as §4
[17] = target: T1, DNA polymerase (Human herpesvirus 5) (UniProt A6BMM6); test: Inhibition of HCMV UL54-encoded DNA polymerase at 5 to 7.5 uM after 60 mins; conditions: Human betaherpesvirus 5
T1 sequence (whole entry): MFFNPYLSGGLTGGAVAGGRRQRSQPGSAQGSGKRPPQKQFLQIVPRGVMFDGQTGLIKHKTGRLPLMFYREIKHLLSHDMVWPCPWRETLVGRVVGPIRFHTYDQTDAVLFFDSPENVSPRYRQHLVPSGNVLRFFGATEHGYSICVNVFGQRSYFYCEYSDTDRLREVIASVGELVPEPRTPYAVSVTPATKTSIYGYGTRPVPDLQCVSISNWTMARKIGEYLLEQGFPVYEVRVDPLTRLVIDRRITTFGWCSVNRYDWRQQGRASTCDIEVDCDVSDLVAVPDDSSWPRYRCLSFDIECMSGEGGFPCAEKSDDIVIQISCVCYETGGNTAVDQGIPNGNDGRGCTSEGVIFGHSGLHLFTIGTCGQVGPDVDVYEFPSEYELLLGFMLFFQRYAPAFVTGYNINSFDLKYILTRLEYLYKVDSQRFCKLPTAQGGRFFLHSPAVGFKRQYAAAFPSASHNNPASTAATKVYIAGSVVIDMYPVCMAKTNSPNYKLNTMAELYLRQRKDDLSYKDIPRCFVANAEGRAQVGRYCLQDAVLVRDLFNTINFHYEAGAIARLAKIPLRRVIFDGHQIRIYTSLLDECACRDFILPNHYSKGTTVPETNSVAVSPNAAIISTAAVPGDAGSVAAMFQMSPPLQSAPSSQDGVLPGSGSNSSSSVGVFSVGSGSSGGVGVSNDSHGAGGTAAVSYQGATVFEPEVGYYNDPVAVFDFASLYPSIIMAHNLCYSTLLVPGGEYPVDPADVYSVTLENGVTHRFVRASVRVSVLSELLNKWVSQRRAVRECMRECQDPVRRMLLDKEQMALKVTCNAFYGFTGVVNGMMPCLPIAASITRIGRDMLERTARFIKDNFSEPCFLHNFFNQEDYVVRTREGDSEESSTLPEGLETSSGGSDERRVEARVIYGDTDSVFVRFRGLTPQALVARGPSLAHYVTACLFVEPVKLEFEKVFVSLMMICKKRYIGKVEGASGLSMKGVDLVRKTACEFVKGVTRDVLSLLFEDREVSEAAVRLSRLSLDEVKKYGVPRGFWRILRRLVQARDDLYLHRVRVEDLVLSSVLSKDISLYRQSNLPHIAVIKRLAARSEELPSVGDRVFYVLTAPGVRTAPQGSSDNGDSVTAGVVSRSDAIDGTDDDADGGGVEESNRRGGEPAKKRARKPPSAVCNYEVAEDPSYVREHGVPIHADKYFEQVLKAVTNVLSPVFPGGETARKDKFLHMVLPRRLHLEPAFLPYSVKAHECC

Compound	MCC at 72 h [1]	EC50 (Human betaherpesvirus 5 [2])	Activity (Human alphaherpesvirus 2)	Activity (Human alphaherpesvirus 1)	EC50 (Human betaherpesvirus 5 [3])	EC50 (Human betaherpesvirus 5 [4])	Activity (Human betaherpesvirus 5 [5])	Activity (Vaccinia virus)	EC50 (Human betaherpesvirus 5 [7])	EC50 (Murid betaherpesvirus 1)	EC50 (Human betaherpesvirus 5 [8])	EC50 (Human alphaherpesvirus 3 [9])	CC50 at 72 h [10]	EC50 (Human betaherpesvirus 5 [11])	EC50 (Human betaherpesvirus 5 [12])	EC50 (Human betaherpesvirus 5 [13])	EC50 (Human betaherpesvirus 5 [14])	EC50 (Human betaherpesvirus 5 [15])	EC50 (Human alphaherpesvirus 3 [16])	other results
Cc1cn([C@@H]2O[C@H](CO[Si](C)(C)C(C)(C)C(C)C)[C@@]3(OS(=O)(=O)C=C3NC(=O)NC(=O)c3ccccc3)[C@H]2O[Si](C)(C)C(C)(C)C)c(=O)n(C)c1=O	≥ 100 µM	1 µg/mL (≈ 1.28 µM)	inactive	inactive	0.67 µg/mL (≈ 0.86 µM)	1400 nM	inactive	inactive	0.86 µg/mL (≈ 1.1 µM)	660 nM	1.3 µg/mL (≈ 1.67 µM)	11000 nM	> 50000 nM	1100 nM	0.9 µg/mL (≈ 1.16 µM)	3.1 µg/mL (≈ 3.98 µM)	1.1 µg/mL (≈ 1.41 µM)	0.78 µg/mL (≈ 1 µM)	11000 nM	Activity (Human betaherpesvirus 5 [6]): inactive
Cc1cn([C@@H]2O[C@H](CO[Si](C)(C)C(C)(C)C(C)C)[C@@]3(OS(=O)(=O)C=C3NC(=O)NC(=O)c3ccccc3)[C@H]2O[Si](C)(C)C(C)(C)C(C)C)c(=O)n(C)c1=O	≥ 100 µM	2.6 µg/mL (≈ 3.22 µM)	inactive	inactive	2.9 µg/mL (≈ 3.59 µM)	1500 nM	inactive	inactive	5.5 µg/mL (≈ 6.81 µM)	540 nM	5.7 µg/mL (≈ 7.06 µM)	11000 nM	> 50000 nM	1200 nM	3.3 µg/mL (≈ 4.09 µM)	5.6 µg/mL (≈ 6.94 µM)	2.7 µg/mL (≈ 3.35 µM)	2.7 µg/mL (≈ 3.35 µM)	11000 nM	
O=C(O)P(=O)(O)O [FOSCARNET]		14 µg/mL (≈ 111 µM)			29 µg/mL (≈ 230 µM)				34 µg/mL (≈ 270 µM)		31 µg/mL (≈ 246 µM)				17 µg/mL (≈ 135 µM)	35 µg/mL (≈ 278 µM)	37 µg/mL (≈ 294 µM)	135 µg/mL (≈ 1070 µM)		Activity [17]: Active
